Screening data: PubChem, The Scripps Research Institute Molecular Screening Center
GAA850 FXN act – activators of GAA850 frataxin (FXN) promoter; HEK293 lucGAA850 FXN promoter luciferase reporter, 24 h; percent of 10 µM SAHA response; activation, % at 6 µM; AID 540364; actives 0.56% (n = 360,000);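 active = activation above the average of all compounds screened plus 3 SD, cutoff fixed separately per campaign, cut at about 7.5% in these data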;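 also: 0% = DMSO wells and 100% = 10 µM SAHA wells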
proCasp7 act – counter-screen: procaspase-7 (human) activation; recombinant procaspase-7, Ac-DEVD-pNA absorbance 405 nm; D23A/D198A/D206A triple mutant, cannot self-cleave; scale: DMSO 0, 5 µM enzyme 100; activation, % at 8.5 µM; actives 0.093% (n = 330,000); AID 463210;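 active = percent activation above the screen-wide mean plus 3 SD, cut at about 25% in these data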
Target sequence (P55210 whole entry D23A/D198A/D206A): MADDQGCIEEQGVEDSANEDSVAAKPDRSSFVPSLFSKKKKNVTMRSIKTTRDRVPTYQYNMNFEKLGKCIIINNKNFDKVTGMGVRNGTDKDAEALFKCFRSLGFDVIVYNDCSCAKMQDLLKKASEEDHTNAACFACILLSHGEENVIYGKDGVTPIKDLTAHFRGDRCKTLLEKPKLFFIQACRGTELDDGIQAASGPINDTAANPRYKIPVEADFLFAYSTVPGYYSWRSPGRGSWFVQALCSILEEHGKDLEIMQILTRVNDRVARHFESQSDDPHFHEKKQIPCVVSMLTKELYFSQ
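Assay system: Uncleavable procaspase-7 mutant enzyme | Input: 2 µM procaspase-7 mutant as dispensed | Timing: 1 h compound preincubation, 2 h substrate cleavage, 25 °C | Repeats: One well per compound | Control set: DMSO wells as 0%, DMSO with 5 µM added PC-7 as 100% | Technique: Epi-absorbance of released pNA at 405 nm, two timepoints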
proCasp3 act – procaspase-3 (human) activation; AID 463141; actives 0.11% (n = 330,000); recombinant procaspase-3 D3A, Ac-DEVD-pNA absorbance 405 nm; activation, % at 8.5 µM;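 active = activation above the mean of all tested compounds plus 3 SD, cut at about 21% in these data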;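 also: 0% = DMSO alone and 100% = DMSO wells spiked with extra 5 µM PC-3 D3A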
Target sequence (P42574 whole entry D9A/D28A/D175A): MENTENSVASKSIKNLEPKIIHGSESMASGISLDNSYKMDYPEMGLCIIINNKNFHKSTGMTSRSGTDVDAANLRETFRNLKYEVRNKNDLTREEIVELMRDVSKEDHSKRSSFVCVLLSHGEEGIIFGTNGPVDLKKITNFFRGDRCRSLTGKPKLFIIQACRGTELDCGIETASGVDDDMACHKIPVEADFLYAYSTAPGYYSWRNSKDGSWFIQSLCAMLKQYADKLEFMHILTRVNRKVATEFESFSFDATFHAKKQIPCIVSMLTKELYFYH
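Test system: Procaspase-3 D3A mutant, all three cleavage aspartates alanine | Dosing: Single dose, 8.5 µM nominal compound, 0.8% DMSO | Schedule: 1 h preincubation, 2 h reaction | Technique: 405 nm absorbance of p-nitroaniline, reads at 0 and 120 min | Repeats: One well per compound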
GAA30 counter – activates GAA30 frataxin promoter, counter-screen for GAA850 activators; activation, % at 6 µM; HEK293 lucGAA30 FXN promoter luciferase, 24 h; DMSO = 0%, 5 µM ipriflavone = 100%; AID 588350; actives 66% (n = 1,900); shares compounds with GAA850 FXN act;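 active = mean activation above the mean of solvent-only control wells plus 3 SD, cut at about 22% in these data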;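 also: counterscreen of GAA850 promoter hits where activity marks nonselective or luminescence artifacts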
FXN GAA850 conf – GAA850 FXN promoter activation confirmation; shares compounds with GAA850 FXN act; HEK293 lucGAA850 FXN promoter luciferase reporter, 24 h; 100% = activation by SAHA; activation, % at 6 µM; actives 86% (n = 1,900);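 active = mean activation above a set limit taken from the primary screen, cut at about 8% in these data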;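 also: 0% = DMSO wells and 100% = 10 µM SAHA wells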
An asterisk follows results filed as active; / = no result shown. This is a sample that favours compounds with a hit; in the whole collection about 0.7% have one here.

SMILES	GAA850 FXN act	proCasp7 act	proCasp3 act	GAA30 counter	FXN GAA850 conf
COc1ccc([C@@H]2[C@@H]3C(=O)N(C(C)(C)C)C(=O)[C@@H]3[C@]3(CC(C)C)C(=O)N(c4cccc(Br)c4)C(=O)N23)cc1	17*	-2	1	27*	14*
COc1cc2ccccc2cc1C(=O)Nc1cc(C)ccn1	8.4*	1	9	123*	39*
COc1ccc2c(c1)[C@H]1[C@H](CO2)[C@H](c2ccccc2)[C@]2(C)C(=O)N(Cc3ccc(C)cc3)CC(=O)N12	13*	4	5	12	9.0*
CC(CCc1ccccc1)NC(=O)COC(=O)c1ccccc1O (stereo unspecified)	-1	8	4	/	/
CCCCCNCC(=O)Nc1cccc(C(=O)Nc2cccc(C(F)(F)F)c2)c1	-1	9	-3	/	/
C=C1CCN([C@@H](Cc2ccccc2)C(=O)Nc2ccc(OC)cc2)S(=O)(=O)c2ccccc21	12*	-1	4	29*	13*
O=C(O)c1cc(N=Nc2c(O)ccc3ccccc23)cc(C(=O)O)c1	1	/	/	/	/
COc1cccc(NC(=O)CN(C)C(=O)c2ccc(-c3ccccc3Cl)o2)c1	-1	-8	-2	/	/
C=CCN(C(=O)c1csnn1)C(C(=O)NCc1ccc(F)cc1)c1sccc1C (stereo unspecified)	3	5	1	/	/
C[C@H](NC(=O)C1CCN(S(=O)(=O)c2ccccc2)CC1)C(=O)NCc1cccnc1	2	/	/	/	/
COc1ccc2cc(-c3csc(-c4cccnc4)n3)ccc2c1	8.1*	-2	-10	92*	37*
COc1ccc(-c2cc(-c3ccccc3)n[nH]2)c(O)c1	8.2*	-9	0	121*	38*
Cc1sc2nc(C(C)C)nc(SCC(=O)NC3CC3)c2c1C	-2	0	10	/	/
C=C1c2cccc(O)c2C(O)=C2C(=O)[C@]3(O)C(O)=C(C(N)=O)C(=O)[C@@H](N(C)C)[C@@H]3[C@@H](O)[C@H]12	17*	-17	9	28*	9.6*
CCc1nc2ccc(C(=O)N3CCNC(=O)C3)cn2c1N(C)CCC(C)C	0	/	/	/	/
CN(CC(=O)Nc1ccccc1Br)C(=O)c1cccn1C	0	-4	-1	/	/
CCN(C[C@H]1N[C@@](C)(C(=O)OC)[C@H]2C(=O)N(Cc3ccccc3)C(=O)[C@@H]12)C(=O)Nc1ccc(C)cc1	16*	4	4	28*	12*
CC(=O)c1cnc2cc(-c3ccccc3)nn2c1C	6	-5	4	/	/
Cc1cc(C)nc(N2CCCC(C(=O)Nc3cccc(Cl)c3)C2)n1 (stereo unspecified)	-1	-3	4	/	/
CC(=O)Nc1cc(C)ns1	0	/	/	/	/
CCn1c(SC(C)C(=O)NCC2CCCO2)nc2scc(-c3ccccc3)c2c1=O (stereo unspecified)	-1	-2	14	/	/
Cc1ccc(CN2CC(=O)N3[C@H]4c5cc(C)ccc5OC[C@@H]4[C@H](c4ccccc4)[C@]3(C)C2=O)cc1	1	3	-7	/	/
CCN(c1ccccc1)c1nc2ccsc2c(=O)s1	5	-1	-2	/	/
COc1ccccc1C(=O)Nc1cc(-c2ccc(C)cc2)no1	4	4	1	/	/
CCOC(=O)c1cnc(Nc2nc3ccccc3o2)nc1CSC(=S)N(CC)CC	11*	1	3	41*	25*
SMILES	GAA850 FXN act	proCasp7 act	proCasp3 act	GAA30 counter	FXN GAA850 conf
C/C=C/CSc1nc2c(c(=O)[nH]c(=O)n2C)n1Cc1ccc(C)cc1	29*	-9	-5	13	17*
O=C(CNC(=O)c1ccccc1)OC(C(=O)O)c1ccc(F)cc1 (stereo unspecified)	-1	/	/	/	/
C(=N\Nc1nc(-c2ccccc2)cs1)/c1cccnc1	1	-17	-16	/	/
COc1ccc(/C=C/c2nc(-c3ccccc3O)n(-c3ccccc3)n2)cc1	5	-4	-4	/	/
Cc1cccc(Nc2nc(-c3ccc(O)c(O)c3)cs2)n1	5	-13	1	/	/
Cc1ccc(C2=NN(S(C)(=O)=O)C(c3ccc4c(c3)OCO4)C2)cc1 (stereo unspecified)	5	-5	0	/	/
CC1=NN(c2ccccc2)C(=O)/C1=C\C=C\c1ccccc1	8.6*	-13	-7	19	14*
O=C(NCc1ccccn1)c1ccc(Cl)c(NC2=NC3CS(=O)(=O)CC3S2)c1 (stereo unspecified)	1	0	-3	/	/
COc1cccc(CC(NC(C)=O)C(=O)NC2CCN(C(=O)Nc3ccc(C)cc3)CC2)c1 (stereo unspecified)	2	/	/	/	/
COc1cc(OCC(=O)NC(C)C)cc2c1C(=O)O[C@@H](C)CCCC(=O)CCCCC2	4	6	2	/	/
CCOc1ccc(OCCn2c(=S)[nH]c3c(N)ncnc32)cc1	3	13	-2	/	/
CC1CCC(N(CCCN)Cc2ccco2)CC1C (stereo unspecified)	1	-3	3	/	/
c1cnc2c(SCc3ccc(-c4nnco4)cc3)cccc2c1	8.4*	-10	0	74*	27*
CCN1C(=O)[C@H]2[C@@H](c3ccc(C)cc3)N3C(=O)N(c4cccc(Cl)c4)C(=O)[C@@]3(Cc3ccccc3)[C@H]2C1=O	-2	9	-6	/	/
COc1cccc(N2CCN(C(=O)C3CCN(S(=O)(=O)c4cccs4)CC3)CC2)c1	2	10	-3	/	/
COc1cc(NC(=O)c2cc3ccccc3o2)c(OC)cc1Br	17*	11	-4	24*	16*
Nn1c(SCC(=O)Nc2nccs2)nnc1-c1ccccn1	0	1	7	/	/
COc1ccc(C2CC(c3cccc(Br)c3)=NN2c2ccc(S(N)(=O)=O)cc2)cc1 (stereo unspecified)	-1	-42	-4	/	/
Cc1ccc(/C=N/Nc2ncnc3nc[nH]c23)cc1	17*	9	0	123*	56*
Cc1ccc(C(=O)Nc2ccc3c(c2)nc2n3CCSC2)cc1	2	0	-10	/	/
C(=N\Nc1nc2ccccc2[nH]1)/c1ccccc1	4	3	6	/	/
COC(=O)c1nn(-c2ccc(OC)cc2)c(=O)cc1O	5	-16	-5	/	/
N#C/C(=C/c1ccc(O)c(O)c1)c1nc2ccccc2[nH]1	9.2*	-20	-26	102*	39*
COc1cc2c(OC(C)=O)c3c(c(-c4ccc5c(c4)OCO5)c2cc1OC)C(=O)OC3	1	-4	5	/	/
Cc1ccc(Nc2nc(CSc3nnc(-c4ccccc4)n3C)cs2)cc1	7.6*	-18	-18	120*	41*
Cc1ccc(O)c(C(=O)c2cnn(C(=O)c3cccc(S(=O)(=O)N(C)C)c3)c2)c1	-3	/	/	/	/
CC1CCCN(C(=O)c2nn(C)c3c2CSc2ccccc2-3)C1 (stereo unspecified)	9.6*	-16	-11	30*	12*
CCOc1ccc(-n2c(SCC(=O)Nc3cc(C)on3)nc3c(c2=O)SCC3)cc1	0	6	-3	/	/
O=c1oc(-c2ccccc2[N+](=O)[O-])nc2ccccc12	2	1	2	/	/
